Test results: ChEMBL document CHEMBL1138136, “Aplysamine-1 and related analogs as histamine H3 receptor antagonists” (Bioorg Med Chem Lett, 2006)

Tests used:
[1] = target: T1, Histamine H3 receptor (Homo sapiens, UniProt Q9Y5N1); assay: Displacement of N-[3H]methylhistamine from human histamine H3 receptor expressed in SK-N-MC cells; type: cell-based
[2] = target: Histamine H3 receptor (Rattus norvegicus, UniProt Q9QYN8); assay: Displacement of N-[3H]methylhistamine from rat histamine H3 receptor in rat cortical hemispheres
Histamine H3 receptor (Rattus norvegicus, UniProt Q9QYN8), sequence (Q9QYN8 whole entry): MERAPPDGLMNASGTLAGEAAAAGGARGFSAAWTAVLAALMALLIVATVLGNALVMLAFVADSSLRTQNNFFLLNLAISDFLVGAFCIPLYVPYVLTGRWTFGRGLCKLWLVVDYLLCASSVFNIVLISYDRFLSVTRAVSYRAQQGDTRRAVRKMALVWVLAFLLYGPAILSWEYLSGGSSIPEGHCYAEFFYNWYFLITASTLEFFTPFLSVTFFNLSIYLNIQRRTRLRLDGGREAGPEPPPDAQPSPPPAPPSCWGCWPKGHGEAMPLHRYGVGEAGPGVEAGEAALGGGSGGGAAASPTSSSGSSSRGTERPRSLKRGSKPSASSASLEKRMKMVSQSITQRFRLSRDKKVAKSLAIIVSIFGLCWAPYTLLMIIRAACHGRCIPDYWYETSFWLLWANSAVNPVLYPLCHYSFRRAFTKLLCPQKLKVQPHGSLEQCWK

[3] = target: T1, Histamine H3 receptor; assay: Activity against human histamine H3 receptor by histamine induced inhibition of forskolin stimulated cAMP accumulation in SK-N-MC cells; type: functional, cell-based; conditions: read-out: pA2 (converted)
How it was run: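 SK-N-MC cells overexpressing human H3 receptor; antagonist-induced rightward shifts of histamine dose–response curves for inhibition of forskolin-stimulated cAMP accumulation measured. pA2 obtained by Schild regression analysis.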

T1 sequence (Q9Y5N1 whole entry): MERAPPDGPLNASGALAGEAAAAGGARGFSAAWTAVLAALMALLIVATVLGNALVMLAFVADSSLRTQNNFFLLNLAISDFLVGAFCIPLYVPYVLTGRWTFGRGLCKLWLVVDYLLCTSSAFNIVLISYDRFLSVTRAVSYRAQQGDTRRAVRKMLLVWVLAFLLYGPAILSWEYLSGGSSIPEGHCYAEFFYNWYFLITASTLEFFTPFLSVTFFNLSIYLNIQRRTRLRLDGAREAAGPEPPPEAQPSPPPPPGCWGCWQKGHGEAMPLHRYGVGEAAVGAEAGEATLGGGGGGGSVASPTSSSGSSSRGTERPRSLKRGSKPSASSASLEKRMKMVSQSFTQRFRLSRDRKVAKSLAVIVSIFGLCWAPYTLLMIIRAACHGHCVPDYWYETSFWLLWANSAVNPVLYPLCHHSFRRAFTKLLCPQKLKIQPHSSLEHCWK

SMILES	Ki [1]	Ki [2]	Kb [3]
Brc1cc(CN2CCCCC2)cc(Br)c1OCCCN1CCCCC1	8 nM	57 nM	7.24 nM
CN(C)CCCOc1ccc(CN(C)C)cc1	18 nM	255 nM	
CN(C)CCOc1ccc(CCN(C)C)cc1	40 nM	345 nM	
CN(C)CCCOc1c(Br)cc(CN(C)C)cc1Br	36 nM	319 nM	
CN(C)CCCOc1ccc(CCN(C)C)cc1	6 nM	89 nM	17 nM
CN(C)CCc1ccc(OCCCN2CCCCC2)cc1	0.5 nM	5 nM	0.501 nM
CN(C)CCCOc1ccc(CN2CCCCC2)cc1	3 nM	45 nM	9.33 nM
CN(C)CCc1ccc(OCCN2CCCCC2)cc1	14 nM	50 nM	
CCCCN(CCCC)CCCOc1ccc(-c2cn3c(C)cccc3n2)cc1	4000 nM		
CN(C)CCCOc1c(Br)cc(CCN(C)C)cc1Br [APLYSAMINE]		249 nM	
c1cc(OCCCN2CCCCC2)ccc1CN1CCCCC1 [JNJ-5207852]		1 nM	
